Test results taken from ChEMBL document CHEMBL1938246, “Eudesmane-type sesquiterpene lactones inhibit multiple steps in the NF-κB signaling pathway induced by inflammatory cytokines” (Bioorg Med Chem Lett, 2012).
The source made the active and inactive calls. No cut-off for these calls is given here.

Tests used:
[1] = (§1) Inhibition of NFkappaB-mediated ICAM1 expression in TNFalpha-stimulated human A549 cells treated 1 hr before TNFalpha challenge measured after 6 hrs by ELISA; assay type: cell-based
Outline: (§2)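 A549 cells preincubated 1 h with serial dilutions of compound, then stimulated with IL-1α (0.25 ng/mL) or TNF-α (2.5 ng/mL) for 6 h with compound still present. Cell-surface ICAM-1 (%) by cell ELISA on triplicate cultures. IC50 (µM) is the mean of at least three independent experiments.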

A549 [2] = test: as §1; assay type: cell-based; outline: as §2
A549 [3] = test: Cytotoxicity against human A549 cells at 100 to 320 uM after 24 hrs by MTT assay; assay type: cell-based; details: a549, 24 h
A549 [4] = test: Cytotoxicity against human A549 cells after 24 hrs by MTT assay; assay type: cell-based; details: a549, 24 h
Outline: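 A549 cells exposed to serial dilutions of compound for 24 h. Viability (%) by MTT assay on triplicate cultures. IC50 (µM) is the mean of four independent experiments.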

A549 [5] = test: Inhibition of NFkappaB-mediated ICAM1 protein expression in IL1alpha-stimulated human A549 cells preincubated for 1 hr prior IL1alpha challenge measured after 6 hrs by Western blot analysis; assay type: cell-based
[6] = (§3) Inhibition of NFkappaB-mediated ICAM1 expression in IL1alpha-stimulated human A549 cells treated 1 hr before IL1alpha challenge measured after 6 hrs by ELISA; assay type: cell-based; outline: as §2
A549 [7] = test: as §3; assay type: cell-based; outline: as §2
[8] = target: Transcription factor p65 (Homo sapiens) (UniProt Q04206); test: Inhibition of NF-kappaB p65 nuclear translocation in IL1alpha-stimulated human A549 cells at 100 uM incubated for 1 hr prior IL1alpha challenge measured after 30 mins by Western blot analysis; assay type: cell-based
Sequence of Transcription factor p65 (Homo sapiens) (Q04206 whole entry): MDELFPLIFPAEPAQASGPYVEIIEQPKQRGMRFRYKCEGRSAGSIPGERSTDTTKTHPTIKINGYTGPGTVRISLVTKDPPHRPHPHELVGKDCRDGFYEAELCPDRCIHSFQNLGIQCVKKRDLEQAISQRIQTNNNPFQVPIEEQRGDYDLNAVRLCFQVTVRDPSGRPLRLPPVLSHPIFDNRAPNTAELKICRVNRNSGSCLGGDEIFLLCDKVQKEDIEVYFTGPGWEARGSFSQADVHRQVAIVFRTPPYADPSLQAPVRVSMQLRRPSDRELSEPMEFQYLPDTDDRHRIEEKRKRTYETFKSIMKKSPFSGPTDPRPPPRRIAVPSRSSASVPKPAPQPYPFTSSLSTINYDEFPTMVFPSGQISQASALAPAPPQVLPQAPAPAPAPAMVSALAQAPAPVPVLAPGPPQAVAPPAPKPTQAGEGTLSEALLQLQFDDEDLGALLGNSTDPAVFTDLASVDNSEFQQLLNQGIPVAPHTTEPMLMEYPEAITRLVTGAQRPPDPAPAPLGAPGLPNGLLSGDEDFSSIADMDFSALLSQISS
Outline: (§4)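 A549 cells pretreated 1 h with compound at the stated concentrations, then stimulated 30 min with IL-1α (0.25 ng/mL) or TNF-α. p65 and p50 subunits then assessed for movement from cytoplasm to nucleus.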

A549 [9] = test: Inhibition of NF-kappaB p50 nuclear translocation in IL1alpha-stimulated human A549 cells at 100 uM incubated for 1 hr prior IL1alpha challenge measured after 30 mins by Western blot analysis; assay type: cell-based; outline: as §4
A549 [10] = test: Inhibition of NF-kappaB p50 nuclear translocation in TNFalpha-stimulated human A549 cells at 100 uM incubated for 1 hr prior TNFalpha challenge measured after 30 mins by Western blot analysis; assay type: cell-based; outline: as §4
[11] = target: Transcription factor p65 (Homo sapiens) (UniProt Q04206); test: Inhibition of NF-kappaB p65 nuclear translocation in TNFalpha-stimulated human A549 cells at 100 uM incubated for 1 hr prior TNFalpha challenge measured after 30 mins by Western blot analysis; assay type: cell-based; outline: as §4
A549 [12] = test: Inhibition of NFkappaB-mediated ICAM1 protein expression in TNFalpha-stimulated human A549 cells preincubated for 1 hr prior TNFalpha challenge measured after 6 hrs by Western blot analysis; assay type: cell-based
[13] = target: Transcription factor p65 (Homo sapiens) (UniProt Q04206); test: Inhibition of NF-kappaB p65 nuclear translocation in IL1alpha-stimulated human A549 cells at 30 to 100 uM incubated for 1 hr prior IL1alpha challenge measured after 30 mins by Western blot analysis; assay type: cell-based; outline: as §4
[14] = Selectivity ratio of IC50 for human A549 cells to IC50 for NFkappaB-mediated ICAM1 expression in human A549 cells; assay type: ADME, cell-based; details: read-out: Ratio IC50
[15] = target: T1, NF-kappa-B inhibitor alpha (Homo sapiens) (UniProt P25963); test: Inhibition of IL1alpha-induced IkappaBalpha phosphorylation in human A549 cells at 100 uM incubated for 1 hr prior IL1alpha challenge measured after 15 mins by Western blot analysis in the presence of proteasome inhibitor MG-132; assay type: cell-based
T1 sequence (whole entry): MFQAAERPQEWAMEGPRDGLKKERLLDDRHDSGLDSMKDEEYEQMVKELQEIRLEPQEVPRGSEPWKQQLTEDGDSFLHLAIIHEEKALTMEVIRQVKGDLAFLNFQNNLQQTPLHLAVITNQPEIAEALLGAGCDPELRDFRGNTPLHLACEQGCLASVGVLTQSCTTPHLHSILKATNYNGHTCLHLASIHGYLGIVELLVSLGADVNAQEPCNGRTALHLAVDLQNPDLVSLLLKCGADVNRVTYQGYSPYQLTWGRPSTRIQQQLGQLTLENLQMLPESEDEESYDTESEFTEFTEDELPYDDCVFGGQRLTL
Outline: (§5)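 A549 cells preincubated 1 h with or without the proteasome inhibitor MG-132 (20 µM) or with compound at various concentrations. Then stimulated 15 min with IL-1α (0.25 ng/mL) or TNF-α (2.5 ng/mL), or left unstimulated, with compound present. IκBα phosphorylation then examined.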

A549 [16] = test: Inhibition of TNF-alpha-induced IkappaBalpha degradation in human A549 cells at 100 uM incubated for 1 hr prior TNFalpha challenge measured after 15 mins by Western blot analysis; assay type: functional, cell-based
Outline: (§6)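 A549 cells preincubated 1 h with compound at the stated concentrations, then given IL-1α (0.25 ng/mL) or TNF-α (2.5 ng/mL). IκBα degradation then monitored.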

A549 [17] = test: Inhibition of NF-kappaB p50 nuclear translocation in TNFalpha-stimulated human A549 cells at 30 to 100 uM incubated for 1 hr prior TNFalpha challenge measured after 30 mins by Western blot analysis; assay type: cell-based; outline: as §4
[18] = target: Transcription factor p65 (Homo sapiens) (UniProt Q04206); test: Inhibition of NF-kappaB p65 nuclear translocation in TNFalpha-stimulated human A549 cells at 30 to 100 uM incubated for 1 hr prior TNFalpha challenge measured after 30 mins by Western blot analysis; assay type: cell-based; outline: as §4
A549 [19] = test: Inhibition of NF-kappaB p50 nuclear translocation in IL1alpha-stimulated human A549 cells at 30 to 100 uM incubated for 1 hr prior IL1alpha challenge measured after 30 mins by Western blot analysis; assay type: cell-based; outline: as §4
[20] = target: T1, NF-kappa-B inhibitor alpha (Homo sapiens); test: Inhibition of TNF-alpha-induced IkappaBalpha phosphorylation in human A549 cells at 100 uM incubated for 1 hr prior TNFalpha challenge measured after 15 mins by Western blot analysis in the presence of proteasome inhibitor MG-132; assay type: cell-based; outline: as §5
A549 [21] = test: Inhibition of IL1alpha-induced IkappaBalpha degradation in human A549 cells at 100 uM incubated for 1 hr prior IL1alpha challenge measured after 15 mins by Western blot analysis; assay type: functional, cell-based; outline: as §6
A549 [22] = test: Cytotoxicity against human A549 cells at 100 uM up to 7 hrs by MTT assay; assay type: cell-based; details: a549, 7 h
[23] = target: T1, NF-kappa-B inhibitor alpha (Homo sapiens); test: Inhibition of IL1alpha-induced IkappaBalpha phosphorylation in human A549 cells at 10 to 100 uM incubated for 1 hr prior to IL1alpha challenge measured after 15 mins by Western blot analysis in the presence of proteasome inhibitor MG-132; assay type: cell-based; outline: as §5
A549 [24] = test: Cytotoxicity against human A549 cells at 100 uM up to 7 hrs by crystal violet staining; assay type: cell-based; details: a549, 7 h
[25] = target: T1, NF-kappa-B inhibitor alpha (Homo sapiens); test: Inhibition of TNF-alpha-induced IkappaBalpha phosphorylation in human A549 cells at 10 to 100 uM incubated for 1 hr prior to TNFalpha challenge measured after 15 mins by Western blot analysis in the presence of proteasome inhibitor MG-132; assay type: cell-based; outline: as §5

Row | IC50 [1] [µM] | IC50 [6] [µM] | inhibition [13] | inhibition [18] | SMILES | inhibition (A549 [2]) | IC50 (A549 [4]) [µM] | inhibition (A549 [5]) | inhibition (A549 [7]) | inhibition (A549 [12]) | selectivity ratio [14] | inhibition [15] | inhibition (A549 [16]) | inhibition (A549 [17]) | inhibition (A549 [19]) | inhibition [20] | inhibition (A549 [21]) | also measured
1 | 34 | 52 |  |  | C[C@@H]1C(=O)O[C@H]2[C@H]1CC[C@@]1(C)C=CC(=O)[C@@H](C)[C@H]21 | Dose-dependent effect | > 320 | Dose-dependent effect | Dose-dependent effect | Dose-dependent effect |  |  |  |  |  |  |  | Activity (A549 [3]): Toxic; inhibition [8]: Active; inhibition (A549 [9]): Active; inhibition (A549 [10]): Active; inhibition [11]: Active
2 | 2.8 | 3.4 | Active | Active | C=C1C(=O)O[C@@H]2[C@H]3[C@H](C)C(=O)[C@H](Br)C[C@]3(C)CC[C@@H]12 | Dose-dependent effect | 88 | Dose-dependent effect | Dose-dependent effect | Dose-dependent effect | 10 | Active | Active | Active | Active | Active | Active | 
3 | 4.6 | 10 | Active | Active | C[C@@H]1C(=O)O[C@H]2[C@H]1CC[C@@]1(C)C[C@@H](Br)C(=O)[C@@H](C)[C@H]21 | Dose-dependent effect | > 320 | Dose-dependent effect | Dose-dependent effect | Dose-dependent effect |  |  | inactive | Active | Active |  | Active | Activity (A549 [3]): Toxic; Activity (A549 [22]): Non-toxic; inhibition [23]: Active; Activity (A549 [24]): Non-toxic; inhibition [25]: Active
4 | 4.3 | 6.2 | Active | Active | C=C1C(=O)O[C@@H]2[C@H]3[C@H](C)C(=O)CC[C@]3(C)CC[C@@H]12 | Dose-dependent effect | 110 | Dose-dependent effect | Dose-dependent effect | Dose-dependent effect | 10 | Active | Active | Active | Active | Active | Active | 
5 | > 320 | > 320 |  |  | C[C@@H]1C(=O)O[C@H]2[C@H]1CC[C@@]1(C)CCC(=O)[C@@H](C)[C@H]21 | inactive | > 320 |  | inactive |  |  |  |  |  |  |  |  | 
6 | > 320 | > 320 |  |  | C[C@H]1[C@@H]2[C@H]3OC(=O)[C@@H](C)[C@@H]3CC[C@@]2(C)C=C[C@@H]1O | inactive | > 320 |  | inactive |  |  |  |  |  |  |  |  | 

Row | SMILES | IC50 [1] [µM] | IC50 [6] [µM] | inhibition [13] | inhibition [18] | inhibition (A549 [2]) | IC50 (A549 [4]) [µM] | inhibition (A549 [5]) | inhibition (A549 [7]) | inhibition (A549 [12]) | selectivity ratio [14] | inhibition [15] | inhibition (A549 [16]) | inhibition (A549 [17]) | inhibition (A549 [19]) | inhibition [20] | inhibition (A549 [21]) | also measured
7 | C=C1C(=O)O[C@@H]2[C@H]3[C@H](C)C(=O)C=C[C@]3(C)CC[C@@H]12 | 4.3 | 10 | Active | Active | Dose-dependent effect | 120 | Dose-dependent effect | Dose-dependent effect | Dose-dependent effect | 10 | Active | Active | Active | Active | Active | Active | 
8 | C=C1C(=O)O[C@@H]2[C@H]3[C@H](C)[C@@H](O)C=C[C@]3(C)CC[C@@H]12 | 6.1 | 23 | Active | Active | Dose-dependent effect | 140 | Dose-dependent effect | Dose-dependent effect | Dose-dependent effect | 10 | inactive | inactive | Active | Active | inactive | inactive | 
